Assay results reported in ChEMBL document CHEMBL1153561, “Staphylococcus aureus clinical isolate with high-level methicillin resistance with an lytH mutation caused by IS1182 insertion” (2008).
Values after ≈ are worked out from the molar mass of the structure shown.

What was measured:
Type in all cases: functional
[1] = tested on: Staphylococcus aureus; assay: Antibacterial activity against high-level methicillin-resistant Staphylococcus aureus SRM551 harboring active lytH and llm gene after 24 hrs by serial twofold dilution method; settings: SRM551, 24 h
Outline: (§1)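 Agar dilution MIC: tryptic soy agar plates carried serial twofold dilutions of antibiotic. Overnight tryptic soy broth cultures were diluted to about 10⁶ CFU/ml, and 1 μl of each suspension was spotted onto the plates. Plates were incubated 24 h at 37°C, then MICs were scored.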

[2] = tested on: Staphylococcus aureus; assay: Antibacterial activity against high-level methicillin-resistant Staphylococcus aureus SRM563 harboring active lytH gene and inactive llm gene after 24 hrs by serial twofold dilution method; settings: SRM563, 24 h; outline: as §1
[3] = tested on: Staphylococcus aureus; assay: Antibacterial activity against high-level methicillin-resistant Staphylococcus aureus SR-17164 harboring inactive lytH gene and active llm gene after 24 hrs by serial twofold dilution method; settings: SR17164, 24 h; outline: as §1
[4] = tested on: Staphylococcus aureus; assay: Antibacterial activity against high-level methicillin-resistant Staphylococcus aureus SRM1832 harboring inactive lytH and inactive llm gene after 24 hrs by serial twofold dilution method; settings: SRM1832, 24 h; outline: as §1
[5] = tested on: Staphylococcus aureus; assay: Antibacterial activity against high-level methicillin-resistant Staphylococcus aureus SRM1648 harboring inactive lytH gene and active llm gene after 24 hrs by serial twofold dilution method; settings: SRM1648, 24 h; outline: as §1
[6] = tested on: Staphylococcus aureus; assay: Antibacterial activity against high-level methicillin-resistant Staphylococcus aureus SRM1816 harboring inactive lytH and inactive llm gene after 24 hrs by serial twofold dilution method; settings: SRM1816, 24 h; outline: as §1
[7] = tested on: Staphylococcus aureus; assay: Antibacterial activity against high-level methicillin-resistant Staphylococcus aureus SRM1663 harboring inactive lytH gene and active llm gene after 24 hrs by serial twofold dilution method; settings: SRM1663, 24 h; outline: as §1
[8] = tested on: Staphylococcus aureus; assay: Antibacterial activity against high-level methicillin-resistant Staphylococcus aureus SRM1825 harboring inactive lytH and inactive llm gene after 24 hrs by serial twofold dilution method; settings: SRM1825, 24 h; outline: as §1
[9] = tested on: Staphylococcus aureus; assay: Antibacterial activity against high-level methicillin-resistant Staphylococcus aureus SRM1648 with deltarel-lytH region after 24 hrs by serial twofold dilution method; settings: SRM1648, 24 h; outline: as §1
[10] = tested on: Staphylococcus aureus; assay: Antibacterial activity against high-level methicillin-resistant Staphylococcus aureus SR-17164 with lytH gene inactivated by insertion sequence IS1182 measured after 24 hrs by serial twofold dilution method; settings: SR17164, 24 h; outline: as §1
[11] = tested on: Staphylococcus aureus; assay: Antibacterial activity against high-level methicillin-resistant Staphylococcus aureus SR-17164 harboring intact lytH gene after 24 hrs by serial twofold dilution method; settings: SR17164, 24 h; outline: as §1
[12] = tested on: Staphylococcus aureus; assay: Antibacterial activity against high-level methicillin-resistant Staphylococcus aureus SR-17164 harboring lytH::IS1182 gene after 24 hrs by serial twofold dilution method; settings: SR17164, 24 h; outline: as §1
[13] = tested on: Staphylococcus aureus; assay: Antibacterial activity against low-level methicillin-resistant Staphylococcus aureus SR-17238 after 24 hrs by serial twofold dilution method; settings: SR17238, 24 h; outline: as §1
[14] = tested on: Staphylococcus aureus; assay: Antibacterial activity against methicillin-resistant Staphylococcus aureus SRM2148 containing pSR108 harboring deletion in rel-lytH region after 24 hrs by serial twofold dilution method; settings: SRM2148, 24 h
[15] = tested on: Staphylococcus aureus; assay: Antibacterial activity against methicillin-resistant Staphylococcus aureus SRM2149 containing pSR108 harboring deletion in rel-lytH region after 24 hrs by serial twofold dilution method; settings: SRM2149, 24 h
[16] = tested on: Staphylococcus aureus; assay: Antibacterial activity against methicillin-resistant Staphylococcus aureus SRM2150 containing pSR108 harboring deletion in rel-lytH region after 24 hrs by serial twofold dilution method; settings: SRM2150, 24 h
[17] = tested on: Staphylococcus aureus; assay: Antibacterial activity against methicillin-resistant Staphylococcus aureus SRM2151 containing pSR108 harboring deletion in rel-lytH region after 24 hrs by serial twofold dilution method; settings: SRM2151, 24 h
[18] = tested on: Staphylococcus aureus; assay: Antibacterial activity against low-level methicillin-resistant Staphylococcus aureus SR-20118 after 24 hrs by serial twofold dilution method; settings: SR20118, 24 h; outline: as §1
[19] = tested on: Staphylococcus aureus; assay: Antibacterial activity against low-level methicillin-resistant Staphylococcus aureus SR-20137 after 24 hrs by serial twofold dilution method; settings: SR20137, 24 h; outline: as §1
[20] = tested on: Staphylococcus aureus; assay: Antibacterial activity against low-level methicillin-resistant Staphylococcus aureus SR-20202 after 24 hrs by serial twofold dilution method; settings: SR20202, 24 h; outline: as §1
[21] = tested on: Staphylococcus aureus; assay: Antibacterial activity against low-level methicillin-resistant Staphylococcus aureus SR-20280 after 24 hrs by serial twofold dilution method; settings: SR20280, 24 h; outline: as §1
[22] = tested on: Staphylococcus aureus; assay: Antibacterial activity against methicillin-resistant Staphylococcus aureus SRM1664 containing pSR100 harboring deletion in rel-lytH region after 24 hrs by serial twofold dilution method; settings: SRM1664, 24 h
[23] = tested on: Staphylococcus aureus; assay: Antibacterial activity against methicillin-resistant Staphylococcus aureus SRM1665 containing pSR108 harboring deletion in rel-lytH region after 24 hrs by serial twofold dilution method; settings: SRM1665, 24 h

SMILES	MIC [1] [µg/mL]	MIC [2] [µg/mL]	MIC [3] [µg/mL]	MIC [4] [µg/mL]	MIC [5] [µg/mL]	MIC [6] [µg/mL]	MIC [7] [µg/mL]	MIC [8] [µg/mL]	MIC [9] [µg/mL]	MIC [10] [µg/mL]	MIC [11] [µg/mL]	MIC [12] [µg/mL]	MIC [13] [µg/mL]	other results
Cc1nnc(SCC2=C(C(=O)O)N3C(=O)[C@@H](NC(=O)Cn4cnnn4)[C@H]3SC2)s1 [CEFAZOLIN]	200 (≈ 440 µM)	12.5 (≈ 27.5 µM)	400 (≈ 880 µM)	200 (≈ 440 µM)	400 (≈ 880 µM)	100 (≈ 220 µM)	400 (≈ 880 µM)	200 (≈ 440 µM)	–	–	–	–	–	–
C[C@@H](O)[C@H]1C(=O)N2C(C(=O)O)=C(SCCNC=N)C[C@H]12 [IMIPENEM ANHYDROUS]	50 (≈ 167 µM)	0.39 (≈ 1.3 µM)	100 (≈ 334 µM)	50 (≈ 167 µM)	100 (≈ 334 µM)	25 (≈ 83.5 µM)	100 (≈ 334 µM)	50 (≈ 167 µM)	50 (≈ 167 µM)	100 (≈ 334 µM)	50 (≈ 167 µM)	100 (≈ 334 µM)	≤ 0.1	–
COc1cccc(OC)c1C(=O)N[C@@H]1C(=O)N2[C@@H]1SC(C)(C)[C@@H]2C(=O)O [METHICILLIN]	800 (≈ 2100 µM)	12.5 (≈ 32.9 µM)	1600 (≈ 4210 µM)	800 (≈ 2100 µM)	1600 (≈ 4210 µM)	100 (≈ 263 µM)	1600 (≈ 4210 µM)	400 (≈ 1050 µM)	1600 (≈ 4210 µM)	1600 (≈ 4210 µM)	800 (≈ 2100 µM)	1600 (≈ 4210 µM)	6.3 (≈ 16.6 µM)	MIC [14]: 12.5 µg/mL (≈ 32.9 µM); MIC [15]: 25 µg/mL (≈ 65.7 µM); MIC [16]: 50 µg/mL (≈ 131 µM); MIC [17]: 6.3 µg/mL (≈ 16.6 µM); MIC [18]: 12.5 µg/mL (≈ 32.9 µM); MIC [19]: 12.5 µg/mL (≈ 32.9 µM); MIC [20]: 25 µg/mL (≈ 65.7 µM); MIC [21]: 6.3 µg/mL (≈ 16.6 µM); MIC [22]: 6.3 µg/mL (≈ 16.6 µM); MIC [23]: 25 µg/mL (≈ 65.7 µM)
